In ChEMBL document CHEMBL1138796, “Novel 5-HT7 receptor inverse agonists. Synthesis and molecular modeling of arylpiperazine- and 1,2,3,4-tetrahydroisoquinoline-based arylsulfonamides” (J Med Chem, 2004):
“And” between values parts separate entries of the source, which are not always exact repeats. Equal values may be shown once.

Tests used:
[1] = biological target: 5-hydroxytryptamine receptor 7 (Rattus norvegicus) (UniProt P32305); experiment: Effect on basal adenylate cyclase activity relative to potency of methiothepin using rat 5-HT7 receptor expressed in HEK cells; format: cell-based; settings: HEK293
5-hydroxytryptamine receptor 7 (Rattus norvegicus), sequence (P32305 whole entry): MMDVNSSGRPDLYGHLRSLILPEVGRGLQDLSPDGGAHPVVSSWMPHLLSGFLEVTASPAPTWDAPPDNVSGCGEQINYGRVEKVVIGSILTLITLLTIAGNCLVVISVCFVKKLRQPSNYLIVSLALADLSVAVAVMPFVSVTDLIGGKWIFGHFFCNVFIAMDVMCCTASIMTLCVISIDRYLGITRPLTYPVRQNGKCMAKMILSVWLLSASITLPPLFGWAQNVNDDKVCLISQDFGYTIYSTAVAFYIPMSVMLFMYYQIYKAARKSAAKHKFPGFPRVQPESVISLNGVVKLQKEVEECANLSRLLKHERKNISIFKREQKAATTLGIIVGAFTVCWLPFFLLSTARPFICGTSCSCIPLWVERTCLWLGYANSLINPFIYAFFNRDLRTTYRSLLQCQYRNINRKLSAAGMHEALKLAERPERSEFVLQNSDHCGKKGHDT

[2] = pKa; format: physicochemical
[3] = biological target: 5-hydroxytryptamine receptor 7 (Rattus norvegicus, UniProt P32305); experiment: Binding affinity towards rat 5-HT7 receptor expressed in HEK cells; format: cell-based, HEK293
5-hydroxytryptamine receptor 7, sequence (P32305 whole entry): as above
Outline: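 Membranes of HEK cells expressing rat 5-HT7, resuspended in 50 mM Tris HCl pH 7.4 with 0.5 mM EDTA, 10 mM MgSO4, 2 mM CaCl2, 10 µM pargyline, 0.1% ascorbic acid; 20 µg protein with 0.3 nM [3H]5-CT, 2 h at room temperature; nonspecific binding with 10 µM 5-HT; filtration, scintillation counting; IC50 by log regression, Ki via Cheng-Prusoff.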

[4] = Partition coefficient (logP); format: physicochemical; settings: octanol/water

| cAMP [1] [%] | pKa [2] | Ki [3] | logP ([4]; read-out: logP) | logP [4] | SMILES |
| --- | --- | --- | --- | --- | --- |
| -84 | 7 | 1200 nM | 2.5 |  | COc1ccc(S(=O)(=O)NCCCN2CCc3cc(OC)ccc3C2)cc1 |
| -95 | 7.4 | 11 nM | 3.8 |  | CCN(CCCN1CCc2cc(OC)ccc2C1)S(=O)(=O)c1ccc(C)cc1 |
| -93 |  | 19 nM |  |  | CCN(CCCN1CCN(c2ccccc2OC)CC1)S(=O)(=O)c1ccc(C)cc1 |
| -100 | 8.1 |  | 3.4 |  | CSc1ccc2c(c1)[C@@H](N1CCN(C)CC1)Cc1ccccc1S2 |
|  | 10.4 | 10 nM | 4.2 |  | CC1CCN(CC[C@H]2CCCN2S(=O)(=O)c2cccc3ccccc23)CC1 |
| -35 | 7.5 | 100 nM | 2.1 |  | COc1ccc(S(=O)(=O)NCCCN2CCN(c3ccccc3OC)CC2)cc1 |
| -36 | 7 | 75 nM | 2.3 |  | COc1ccc2c(c1)CCN(CCCNS(=O)(=O)c1ccccc1)C2 |
|  | 10.4 | 1 nM | 2.7 |  | CC1CCN(CC[C@H]2CCCN2S(=O)(=O)c2cccc(O)c2)CC1 |
| -66 | 7.4 | 75 nM | 2.2 |  | COc1ccccc1N1CCN(CCNS(=O)(=O)c2ccc(C)cc2)CC1 |
|  | 10.4 | 3 nM | 3.7 |  | Cc1cccc(S(=O)(=O)N2CCC[C@@H]2CCN2CCC(C)CC2)c1 [SB-258741] |
| -20 | 7.5 | 52 nM | 2.6 |  | COc1ccccc1N1CCN(CCCNS(=O)(=O)c2ccc(C)cc2)CC1 |
| -94 | 7.4 | 29 nM | 3.3 |  | CCN(CCCN1CCc2cc(OC)ccc2C1)S(=O)(=O)c1ccc(OC)cc1 |
| -104 | 7 | 360 nM | 3.6 |  | COc1ccc2c(c1)CCN(CCCNS(=O)(=O)c1cccc3ccccc13)C2 |
| -91 | 7.4 | 19 nM | 4.3 |  | CCN(CCCN1CCc2cc(OC)ccc2C1)S(=O)(=O)c1cccc2ccccc12 |
| -61 | 7 | 520 nM | 3 |  | COc1ccc2c(c1)CCN(CCCNS(=O)(=O)c1ccc(C)cc1)C2 |
| -93 | 7.4 | 54 nM | 3.1 |  | CCN(CCCN1CCc2cc(OC)ccc2C1)S(=O)(=O)c1ccccc1 |
|  | 8.6 | 1180 nM and 1100 nM | 1.6 | 1.6 | COc1ccc2c(c1)N(CCN(C)C)CCO2 |

| SMILES | cAMP [1] [%] | pKa [2] | Ki [3] | logP ([4]; read-out: logP) | logP [4] |
| --- | --- | --- | --- | --- | --- |
| COc1ccc2c(c1)c(CCN(C)C)cn2C | -7 | 9.2 | 1180 nM | 2.7 |  |
| COc1ccc2[nH]cc(C3=CCN(Cc4ccccc4)CC3)c2c1 | -65 | 7.7 | 1100 nM | 4.3 |  |
